Screening results from PubChem.
OX1R antag-1 = blocks the human orexin 1 receptor; O43613; CHO/OX1R cells, Fluo-8 calcium fluorescence, orexin A; inhibition, % at 5 µM; 330,000 compounds, 0.43% hits; AID 434989;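 active = inhibition above its plate's threshold, mean inhibition of all tested compounds on the plate plus 3 SD, cut at about 37% in these data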;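 note: 0% = orexin A challenge wells and 100% = SB-334867-A antagonist wells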
GPR7 antagonist = human neuropeptides B/W receptor 1 antagonism. P48145. GPR7-expressing cells, fluorescence antagonist assay. inhibition, % at 4.4 µM. 290,000 compounds, 1.1% hits; in the data active = inhibition above about 16%, passing the limit was not always enough;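 note: cells stimulated with the agonist NPW; 0% = agonist with vehicle and 100% = vehicle without agonist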
Target sequence (P48145 whole entry, looked up): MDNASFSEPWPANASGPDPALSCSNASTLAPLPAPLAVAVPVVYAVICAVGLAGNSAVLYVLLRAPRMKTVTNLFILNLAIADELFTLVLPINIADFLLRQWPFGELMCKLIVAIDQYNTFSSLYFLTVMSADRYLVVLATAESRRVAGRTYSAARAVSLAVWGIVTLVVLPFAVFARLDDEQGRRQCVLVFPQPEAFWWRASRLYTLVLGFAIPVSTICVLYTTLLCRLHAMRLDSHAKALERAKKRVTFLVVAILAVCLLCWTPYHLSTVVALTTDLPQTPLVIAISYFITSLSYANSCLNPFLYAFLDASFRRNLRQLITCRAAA
OX1R antag-2 = blocks the human orexin 1 receptor; inhibition, % at 6.6 µM; AID 485270; OX1R-expressing cells, FRET antagonist read-out; 330,000 compounds, 1.8% hits; in the data active = inhibition mostly above about 38%, no sharp cut-off; inactive = mostly below about 40%;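 note: 0% = agonist challenge alone and 100% = reference antagonist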
CHO parental Ca = counter-screen: ATP calcium response change in parental CHO cells; parental CHO-K1, ATP-induced calcium, Fluo-8 fluorescence; inhibition, % at 5.6 µM; 330,000 compounds, 0.63% hits;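 active = inhibition above that plate's mean sample inhibition plus 3 SD, cut at about 26% in these data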;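 note: 0% = ATP-challenged DMSO wells and 100% = DMSO wells without ATP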
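test system = CHO parental line | reagent = ATP stimulus | measured by = intracellular calcium via Fluo-8 no-wash fluorescent dye | control set = ATP and no-ATP DMSO wells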
GalR3 antagonist = blocks the human galanin receptor 3; HEK293 GalR3-CNG cAMP membrane potential fluorescence; galR3 body fused to GalR1 C-terminus; inhibition, % at 3 µM; 360,000 compounds, 0.44% hits; AID 651719; O60755;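 active = inhibition above the screen-wide average plus 3 SD, cut at about 13% in these data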;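 note: forskolin and galanin both at EC90 stimulate the cells; cAMP rise reported by CNG channel membrane potential dye signal; 0% = forskolin plus galanin with DMSO and 100% = forskolin alone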
Target sequence (O60755 1-299 limits assumed): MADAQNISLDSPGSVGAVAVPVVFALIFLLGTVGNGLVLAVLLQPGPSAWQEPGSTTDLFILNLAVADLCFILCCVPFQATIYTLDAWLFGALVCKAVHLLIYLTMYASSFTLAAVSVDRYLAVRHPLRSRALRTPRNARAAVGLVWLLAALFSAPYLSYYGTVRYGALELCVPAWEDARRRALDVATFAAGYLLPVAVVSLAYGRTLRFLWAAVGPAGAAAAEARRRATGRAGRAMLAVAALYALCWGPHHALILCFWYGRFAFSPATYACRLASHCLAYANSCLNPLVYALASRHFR
The depositor's hits bear a star; · = not tested or not shown. Rows were chosen to be rich in hits. Some 3.1% of all compounds tested hit in one or more screens of this group.

SMILES	OX1R antag-1	GPR7 antagonist	OX1R antag-2	CHO parental Ca	GalR3 antagonist
O=C(O)c1ccc2c3c(cccc13)C(=O)N(c1ccccc1)C2=O	-11.1	0.8	57.5*	-4.2	-0.4
CCS(=O)(=O)n1nc(-c2ccccc2)cc1N	-9.8	-11.7	27.2	6.0	-1.5
S=c1[nH]nc(-c2cc(-c3ccsc3)n[nH]2)n1-c1cccc2ccccc12	-13.5	-22.0	4.7	-5.6	3.6
O=c1[nH]c(=O)c2nnc(N/N=C/c3ccccc3F)nc2[nH]1	-1.4	-10.3	38.2	-3.6	5.1
CCC(C)(C)c1ccc(OCC(=O)Nc2ccncc2)cc1	78.1*	10.4	17.9	75.6*	-3.3
COc1ccc(NS(=O)(=O)c2ccc(S(=O)(=O)N3CCCC3)cc2)cc1	14.5	4.8	17.2	40.2*	-5.5
CNC(=O)c1c(NC(=O)c2nc3ccccc3s2)sc2c1CCC2	-8.0	-1.2	44.0*	-6.2	·
CC1=NN(C(N)=S)C(=O)C1N=Nc1ccc(S(N)(=O)=O)cc1 (stereo not drawn)	-10.1	-15.9	16.9	8.3	-8.0
COCCn1c(-c2ccc(Cl)cc2)cnc1SCC(=O)NCc1cccs1	-19.9	19.9*	13.2	-13.3	-2.4
OCCCNC(=S)Nc1ccc2nc(-c3ccccn3)c(-c3ccccn3)nc2c1	-12.8	-1.1	75.0*	-11.0	-0.4
O=C1CCCC2=C1C(c1ccncc1)c1c(nc(SCc3ccccc3Cl)[nH]c1=O)N2 (stereo not drawn)	-13.3	-12.3	12.3	-4.7	0.4
COc1cccc(C(=O)OCC(=O)Nc2ccc3c(c2)OCCO3)c1	-25.1	·	4.7	-12.1	-0.6
O=C(NCC1CCCN1S(=O)(=O)c1cccs1)c1cccc([N+](=O)[O-])c1 (stereo not drawn)	-8.7	·	55.2*	-11.1	-2.1
COc1ccccc1NS(=O)(=O)c1ccc(C(=O)N2CCCCCCC2)cc1	13.1	·	26.1*	-3.6	-1.4
COc1ccc(-n2ccnc(SCC(=O)NC3CCCCC3)c2=O)cc1	-10.1	4.5	20.9	-4.2	·
CCCN1C(=O)c2ccc(C(=O)Nc3nccs3)cc2C1=O	-6.9	-5.3	45.2*	-5.9	-3.8
COc1ccc(C(c2nnnn2-c2c(C)cccc2C)N2CCN(C/C=C/c3ccccc3)CC2)cc1 (stereo not drawn)	·	·	·	·	-5.9
Brc1ccc2c(c1)OCCOCCOc1cc(Br)ccc1OCCOCCOCCO2	71.5*	24.2	4.8	57.0*	·
O=C(Nc1ccc(C(=O)N2CCOCC2)cc1)c1ccc([N+](=O)[O-])cc1	0.6	-1.3	43.7*	-9.7	-1.4
O=C1c2cccc3c(N4CCCCC4)ccc(c23)C(=O)N1c1ccc(O)cc1	31.7	-2.8	10.1	28.0	-1.6
CC(C)(C)C1(O)CC(C(F)(F)F)=NN1C(=O)CCc1ccccc1 (stereo not drawn)	-33.4	-1.5	7.3	-20.2	-2.9
Brc1ccc(CSc2nnc(-c3ccccn3)n2Cc2ccco2)cc1	13.4	18.4*	10.0	-6.8	-12.4
CCOC(=O)C1CCCN(C(=O)c2cccc(S(=O)(=O)N(C)c3ccc(C)cc3)c2)C1 (stereo not drawn)	31.4	·	57.7*	-11.3	-8.3
CCCCCCCCCCCCCCCC[n+]1cccc2ccccc21	63.3*	11.2	30.3	89.4*	-3.0
COC(=O)C(Cc1ccc(OC(=O)c2ccc(Cl)cc2)cc1)N1Cc2ccccc2C1=O (stereo not drawn)	41.3*	-14.6	22.9	52.7*	-4.0
SMILES	OX1R antag-1	GPR7 antagonist	OX1R antag-2	CHO parental Ca	GalR3 antagonist
CC1=CC(C)(C)N(S(=O)(=O)c2ccc(C)cc2)c2cc(C)ccc21	1.3	17.2	17.6	48.8*	-1.2
CCSc1nnc(NC(=O)NC(C)(C(F)(F)F)C(F)(F)F)s1	-3.1	-6.3	16.7	-0.9	-4.1
Cn1c(=O)c2c(n(C)c1=O)=NC1(CCCCC1)ON=2	-15.2	8.6	71.4*	2.0	-3.2
CCNC(=O)N1CCN(c2ccc(N3CCN(Cc4ccccc4)[C@@H](C)C3)c(C)c2)[C@@H](C)C1	·	·	·	·	-5.2
O=C(NCCc1ccccn1)c1cc(-c2cccc3ccccc23)nc2ccccc12	-24.5	-9.1	20.6	-34.6	-3.6
Cc1ccc(NC(=O)c2c(C(F)(F)F)nn(C)c2SCc2cccc(C(F)(F)F)c2)cc1C	8.4	-14.5	25.0	67.4*	-5.0
COC1=CC(=O)c2ccccc2C1=O	8.6	·	92.4*	-3.1	·
CC(=O)c1sc(NC(=O)c2cc(-c3ccccc3)nn2-c2ccccc2)nc1C	-5.1	3.3	65.7*	-17.9	-2.6
CCN(CC)CCC(=O)Nc1cccc2c1C(=O)c1ccccc1C2=O	-39.8	-9.1	74.2*	-12.1	-0.8
c1ccc2nc3c(nc2c1)CCc1nonc1-3	7.4	-9.7	43.6*	-2.0	-4.3
COc1cc2c(NCCCCCCO[N+](=O)[O-])ncnc2c(OC)c1OC	·	·	·	·	-3.3
O=C(O)c1ccccc1-c1ccc([N+](=O)[O-])cc1Cl	·	·	·	·	-6.3
COC(=O)c1ccc(Cn2c(C)c(C(=O)NCc3ccc(Cl)c(Cl)c3)sc2=O)o1	·	·	·	·	-0.4
c1cc(-c2cc3cc4c(cc3cn2)OCO4)cs1	20.1	·	70.1*	-1.4	-5.3
O=C(CCCN1C(=O)/C(=C/c2ccco2)SC1=S)Nc1cccc(C(=O)O)c1	-0.7	-1.3	61.1*	-5.2	0.4
Cc1cc(NC(=O)c2ccc3nccnc3c2)ccc1Br	12.4	·	48.2*	-3.3	-6.6
CNc1ccccc1C(C)(C)c1cc(-c2cccc(OC)c2)no1	12.8	-6.0	14.0	41.2*	-10.4
Cc1cc(C)n(CCc2nc(-c3cc4ccccc4o3)cs2)n1	54.9*	-5.1	55.4	37.6*	-2.0
CCCc1cc(C(=O)Nc2ccc(C(C)=O)cc2)no1	-12.1	-6.9	12.1	28.3*	·
OCCNCCO	-5.0	5.3	8.7	-10.5	-5.1
COc1cc(Nc2ccc(C)cc2)c([N+](=O)[O-])nc1[N+](=O)[O-]	-8.3	4.7	54.1	-1.6	1.0
O=C(Nc1ccc2nc3ccccc3nc2c1)c1ccc(Br)cc1	-3.1	-8.1	13.4	-3.6	-2.6
CCn1c2ccccc2c2cc(NC(=O)CSc3nnc(-c4ccc(OC)cc4)n3N)ccc21	-8.0	9.0	49.6*	-15.5	0.3
CCOC(=O)C1=C(C)NC2=C(C(=O)CCC2)C1c1cc(OC)ccc1OC (stereo not drawn)	-18.3	-13.2	6.0	-14.2	-0.5
CCn1c(SCC(=O)Nc2nc3ccc(C)cc3s2)nc2c(c1=O)SC(C)C2 (stereo not drawn)	59.4*	-10.0	81.1*	44.6*	·
COc1ccccc1NS(=O)(=O)c1cc(NC(=O)CNC(=O)c2ccccc2)ccc1C	9.2	-0.2	34.6	-21.3	-11.5
CCOC(=O)C1CCN(CC(=O)Nc2c(C(=O)OC)[nH]c3ccc(Cl)cc23)CC1	-3.3	18.0*	40.7	-12.9	-5.0
CC(=O)C1=C(C)N(Cc2ccc(Br)cc2)C(=S)NC1c1cccc(Br)c1 (stereo not drawn)	·	·	·	·	-7.4
O=C(N/N=C/c1cccnc1)c1ccc([N+](=O)[O-])cc1Cl	-16.9	-15.9	34.9*	-5.2	-1.9
CN1CCN(c2ccc(NC(=O)c3ccc([N+](=O)[O-])o3)cc2Cl)CC1	-6.8	-4.3	53.6*	17.4	-9.2
